Drawing on ChEMBL document CHEMBL3616442, “Unconventional Knoevenagel-type indoles: Synthesis and cell-based studies for the identification of pro-apoptotic agents” (Eur J Med Chem, 2015), this text covers EC50 for 32 compounds.

For one assay, the system named is MT4. Briefly: Antiproliferative activity against human MT4 cells after 96 hrs by MTT assay. It counts as functional, cell-based. As to conditions: MT4, 96 h. An outline of the steps: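 Exponentially growing MT-4 cells (CD4+ human T-cells carrying integrated HTLV-1 genome), seeded at 1×10^5 cells/mL in RPMI-1640 with 10% FCS and antibiotics. Serial dilutions of compound (DMSO stock 100 mM, diluted in medium), 37 °C, 5% CO₂, 96 h. Viability read by MTT. 50% inhibition versus untreated controls by linear regression. Mean ± SD of three independent determinations.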

The nature of assay [1]: Cytotoxicity against human SKMES1 cells after 96 hrs by MTT assay. It counts as functional, cell-based. To be noted: SK-MES-1, 96 h. An outline of the steps:
(§1)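 ATCC cell lines, mycoplasma-free by Hoechst staining. Haematological lines in RPMI-1640, solid-tumour and normal fibroblast lines in their own media, all with 10% FCS and antibiotics, at 37 °C in 5% CO₂. Compounds added as serial dilutions from a 100 mM DMSO stock diluted in medium. Viability by MTT after 96 h at 37 °C. Mean ± SD of three independent determinations.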

The next assay deals with WIL2-NS. Briefly: Cytotoxicity against human WIL2-NS cells after 96 hrs by MTT assay. The assay is classed as functional, cell-based. An outline of the steps: as §1
The next assay has as its system MCF7. Briefly: Cytotoxicity against human MCF7 cells after 96 hrs by MTT assay. It counts as functional, cell-based. As to conditions: MCF7, 96 h. In a few lines: as §1
A general note: Formazan colour is commonly taken as a measure of viable cells.

The subject of another assay is CCRF-CEM. Briefly: Cytotoxicity against human CCRF-CEM cells after 96 hrs by MTT assay. The assay is classed as functional, cell-based. An outline of the steps:
as §1

The subject of the next assay is CCRF-SB. As to the kind of experiment: Cytotoxicity against human CCRF-SB cells after 96 hrs by MTT assay. It counts as functional, cell-based. In a few lines:
as §1

For another assay, the system named is SK-MEL-28. Briefly: Cytotoxicity against human SK-MEL-28 cells after 96 hrs by MTT assay. It counts as functional, cell-based. To be noted: SK-MEL-28, 96 h. In a few lines:
as §1

Another assay has as its system MRC5. As to the kind of experiment: Cytotoxicity against human MRC5 cells after 96 hrs by MTT assay. The assay is classed as cell-based. To be noted: MRC5, 96 h. An outline of the steps:
as §1

Another assay deals with DU-145. Briefly: Cytotoxicity against human DU145 cells after 96 hrs by MTT assay. The assay is classed as functional, cell-based. To be noted: DU-145, 96 h. In a few lines: as §1
The subject of another assay is HepG2. As to the kind of experiment: Cytotoxicity against human HepG2 cells after 96 hrs by MTT assay. It counts as functional, cell-based. To be noted: HepG2, 96 h. In a few lines: as §1
Assay [2] is described as follows: Cytotoxicity against human CRL7065 cells after 96 hrs by MTT assay. It counts as cell-based. To be noted: CRL-7065, 96 h. An outline of the steps: as §1

Regarding `Cn1cc(/C=C(\C#N)S(C)(=O)=O)c2ccccc21`, the EC50 in the assay with MT4 is above 100 µM.

Turning to `N#C/C(=C\c1c(-c2ccccc2)[nH]c2ccccc12)C(=O)Nc1ccc(Cl)cc1`, the EC50 with MT4 was 1.7 µM. This counts as single-digit micromolar.

In the case of `Cc1ccc(S(=O)(=O)/C(C#N)=C/c2c(-c3ccccc3)[nH]c3ccccc23)cc1`, the EC50 in the assay with MT4 came to 0.4 µM.

Compound `Cc1[nH]c2ccccc2c1/C=C(\C#N)S(=O)(=O)c1ccccc1` had an EC50 in the assay on MT4 above 100 µM.

Consider `CC(=O)C(=Cc1c(-c2ccccc2)[nH]c2ccccc12)C(C)=O`, for which, in the assay with MT4, the midpoint of the response, the EC50, lay at 1.5 µM.

For `CCOC(=O)/C(=C/c1c[nH]c2ccccc12)C(=O)c1ccccc1`, in the assay with MT4, the EC50 was above 100 µM.

For the compound `CCOC(=O)/C(C#N)=C/c1c(-c2ccccc2)[nH]c2ccccc12`, the midpoint of the response with MT4, the EC50, lay at 1.7 µM.

`N#C/C(=C\c1c(-c2ccccc2)[nH]c2ccccc12)C(N)=O` showed an EC50 in the assay with MT4 of 6 µM.

On to `CC(=O)/C(=C/c1c(-c2ccccc2)[nH]c2ccccc12)C(=O)c1ccccc1`, for which the half-maximal effective concentration (EC50) was above 100 µM in assay [1]; 12 µM in the assay on WIL2-NS; above 100 µM in the assay with MCF7; 8.1 µM in the assay with CCRF-CEM; 11 µM with CCRF-SB; above 100 µM in the assay on SK-MEL-28. Also, the EC50 was above 100 µM in the assay with MRC5; above 100 µM in the assay with DU-145; 2 µM with MT4; 79 µM in the assay with HepG2; above 100 µM in assay [2].

In the assay with MT4, `N#C/C(=C\c1c[nH]c2ccccc12)S(=O)(=O)c1ccccc1` came in with an EC50 above 100 µM.

As to `O=C(C(=Cc1c(-c2ccccc2)[nH]c2ccccc12)C(=O)c1ccccc1)c1ccccc1`, the EC50 in assay [1] is above 100 µM; with WIL2-NS, 72 µM; in the assay on MCF7 it was above 100 µM; with CCRF-CEM, 12 µM; in the assay on CCRF-SB, 12 µM; with SK-MEL-28 it was above 100 µM. The EC50 was above 100 µM with MRC5; above 100 µM in the assay on DU-145; 8.9 µM in the assay on MT4; above 100 µM in the assay with HepG2; above 100 µM in [2].

`CCOC(=O)/C(=C/c1c(-c2ccccc2)[nH]c2ccccc12)C(=O)c1ccc(Cl)cc1`: the EC50 in the assay on MT4 was found to be 9 µM.

`CS(=O)(=O)/C(C#N)=C/c1c[nH]c2ccccc12` registered an EC50 in the assay on MT4 above 100 µM.

For the compound `N#C/C(=C\c1c(-c2ccccc2)[nH]c2ccccc12)C(=O)c1ccc(Cl)cc1`, the EC50 in [1] amounted to 19 µM; in the assay with WIL2-NS it was 4.5 µM; in the assay with MCF7, 28 µM; with CCRF-CEM, 1.1 µM; in the assay on CCRF-SB, 0.6 µM; in the assay on SK-MEL-28, 15 µM. Besides, the concentration for a half-maximal effect (EC50) was 14 µM in the assay with MRC5; 11 µM in the assay on DU-145; 0.4 µM in the assay with MT4; 37 µM in the assay on HepG2; 7.4 µM in [2].

`CC(=O)/C(=C\c1c(-c2ccccc2)[nH]c2ccccc12)S(=O)(=O)c1ccc(Cl)cc1` gave an EC50 in the assay on MT4 above 100 µM.

In the assay on MT4, `N#C/C(=C\c1c(-c2ccccc2)[nH]c2ccccc12)C(=O)N1CCCCC1` gave an EC50 of 9.6 µM.

As to `CC(C)OP(=O)(OC(C)C)/C(C#N)=C/c1c(-c2ccccc2)[nH]c2ccccc12`, the EC50 in the assay with MT4 came out at 11 µM.

`N#CC(C#N)=Cc1c[nH]c2ccccc12` registered an EC50 in the assay with MT4 of 36 µM.

For `CCOC(=O)/C(=C\c1c(-c2ccccc2)[nH]c2ccccc12)C(C)=O`, the EC50 came out at 23 µM in assay [1]; 2.7 µM in the assay on WIL2-NS; 32 µM with MCF7; 1.4 µM with CCRF-CEM; 1.6 µM in the assay with CCRF-SB; 30 µM in the assay on SK-MEL-28. Also, the EC50 in the assay with MRC5 came out at 31 µM; with DU-145, 11 µM; in the assay with MT4, 0.6 µM; in the assay with HepG2, 19 µM; in assay [2], 83 µM.

`CCOC(=O)/C(=C/c1c[nH]c2ccccc12)C(=O)c1ccc([N+](=O)[O-])cc1` registered an EC50 in the assay on MT4 of 100 µM.

In the assay on MT4, `COC(=O)/C(=C\c1c(-c2ccccc2)[nH]c2ccccc12)S(=O)(=O)c1ccccc1` displayed an EC50 of 1 µM.

In the case of `Cc1[nH]c2ccccc2c1/C=C(\C#N)S(C)(=O)=O`, the EC50 in the assay with MT4 was above 100 µM.

For the compound `CCOP(=O)(OCC)/C(C#N)=C/c1c[nH]c2ccccc12`, in the assay with MT4, the midpoint of the response, the EC50, lay at 80 µM.

For `CC(C)(C)C(=O)/C(C#N)=C/c1c(-c2ccccc2)[nH]c2ccccc12`, the EC50 with MT4 came to 0.5 µM.

On to `Cn1cc(/C=C(\C#N)S(=O)(=O)c2ccccc2)c2ccccc21`, for which the EC50 with MT4 was above 100 µM.

In the case of `COC(=O)/C(=C\c1c[nH]c2ccccc12)S(=O)(=O)c1ccccc1`, the EC50 with MT4 was above 100 µM.

Take `CCOC(=O)/C(=C/c1c(-c2ccccc2)[nH]c2ccccc12)C(=O)c1ccc([N+](=O)[O-])cc1`: the EC50 in assay [1] was 19 µM; in the assay with WIL2-NS, 2.4 µM; with MCF7, 40 µM; in the assay on CCRF-CEM, 1.8 µM; in the assay on CCRF-SB, 2.2 µM; in the assay on SK-MEL-28, above 100 µM. Also, the EC50 with MRC5 is above 100 µM; with DU-145 it was 11 µM; in the assay with MT4, 1.5 µM; with HepG2, 28 µM; in [2], above 100 µM.

The compound `Cc1[nH]c2ccccc2c1C=C(C#N)C#N` displayed an EC50 in the assay with MT4 of 56 µM. That is a double-digit micromolar value.

Turning to `COCCOC(=O)/C(C#N)=C/c1c(-c2ccccc2)[nH]c2ccccc12`, the EC50 in assay [1] amounted to 5 µM; in the assay with WIL2-NS it was 2.2 µM; in the assay on MCF7 it was 12 µM; in the assay with CCRF-CEM, 1.6 µM; with CCRF-SB, 2.2 µM; with SK-MEL-28 it was 9.3 µM. For the same compound, the EC50 with MRC5 was above 100 µM; in the assay on DU-145, 4.2 µM; in the assay with MT4, 1.2 µM; with HepG2 it was 85 µM; in [2] it was 76 µM.

On to `O=C(/C(=C\c1c(-c2ccccc2)[nH]c2ccccc12)C(=O)C(F)(F)F)c1ccco1`, for which the EC50 in [1] is 27 µM; in the assay on WIL2-NS, 2.3 µM; in the assay on MCF7 it was 10 µM; with CCRF-CEM, 1.9 µM; in the assay on CCRF-SB, 1.8 µM; in the assay with SK-MEL-28 it was 33 µM. For the same compound, the EC50 in the assay on MRC5 turned out to be 12 µM; in the assay with DU-145 it was 9.2 µM; with MT4, 0.8 µM; with HepG2, 16 µM; in assay [2], 8.1 µM.

As for `COc1cccc2c1C(=O)c1c(O)c3c(c(O)c1C2=O)C[C@@](O)(C(=O)CO)C[C@@H]3O[C@H]1C[C@H](N)[C@H](O)[C@H](C)O1` [DOXORUBICIN], the EC50 came to 0.1 µM in assay [1]; 0.04 µM with WIL2-NS; 0.3 µM in the assay with MCF7; 0.02 µM in the assay on CCRF-CEM; 0.01 µM in the assay with CCRF-SB; 0.7 µM with SK-MEL-28. Further, the EC50 in the assay on MRC5 was 0.3 µM; in the assay on DU-145 it was 0.2 µM; with MT4 it was 0.03 µM; in the assay on HepG2, 0.3 µM; in assay [2], 0.9 µM.

As for `CCOC(=O)/C(=C/c1c(-c2ccccc2)[nH]c2ccccc12)C(=O)c1ccccc1`, the EC50 in assay [1] was above 100 µM; in the assay on WIL2-NS it was 12 µM; with MCF7, 43 µM; with CCRF-CEM it was 8 µM; with CCRF-SB, 9.6 µM; in the assay on SK-MEL-28 it was above 100 µM. The EC50 with MRC5 was above 100 µM; with DU-145 it was 68 µM; in the assay with MT4, 7 µM; with HepG2, 31 µM; in [2], above 100 µM.

The term EC50 denotes the concentration needed to bring the measured effect to its halfway point. Higher therefore signals a need for much substance.
